We go through 30 compounds from ChEMBL document CHEMBL1255214, “Structure-based design of imidazo[1,2-a]pyrazine derivatives as selective inhibitors of Aurora-A kinase in cells” (Bioorg Med Chem Lett, 2010).

The target in test [1] is T1, Aurora kinase A (Homo sapiens) (UniProt O14965).
T1 sequence (whole entry): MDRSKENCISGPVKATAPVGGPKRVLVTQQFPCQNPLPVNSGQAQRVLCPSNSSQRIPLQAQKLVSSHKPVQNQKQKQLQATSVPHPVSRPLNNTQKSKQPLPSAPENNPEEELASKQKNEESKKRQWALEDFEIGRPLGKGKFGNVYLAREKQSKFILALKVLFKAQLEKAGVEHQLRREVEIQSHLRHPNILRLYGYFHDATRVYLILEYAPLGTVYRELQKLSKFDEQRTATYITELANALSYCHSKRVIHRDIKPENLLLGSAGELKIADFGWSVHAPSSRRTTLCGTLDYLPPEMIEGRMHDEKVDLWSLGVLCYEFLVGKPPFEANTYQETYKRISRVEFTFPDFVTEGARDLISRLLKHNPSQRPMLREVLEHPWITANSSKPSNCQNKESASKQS
The experiment in a line: Inhibition of human aurora A at 10 uM. A digest of the protocol:
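Recombinant human Aurora-A kinase, tested at a single concentration; percent inhibition reported as mean of samples run in triplicate.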

For another test, the target named is T2, Aurora kinase A (Homo sapiens, UniProt O14965).
T2 sequence (O14965 whole entry): T1 sequence (whole entry)
The experiment in a line: Inhibition of human aurora A. A digest of the protocol: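 Recombinant human Aurora-A kinase; IC50 measured by either a Flashplate or a Filterplate assay. Values are means of two independent determinations, or mean (SD) where n >2; some are means of samples run in triplicate.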

In a further test the test system is HCT-116. The experiment in a line: Growth inhibition of human HCT116 cells. In kind it is functional. A digest of the protocol: (§1)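 MTT read-out of cell growth, with GI50 taken from the resulting data.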
The next test has as its system HeLa. The experiment in a line: Growth inhibition of human HeLa cells. It is filed as functional. A digest of the protocol:
as §1

For the next test, the species on record is Homo sapiens. The experiment in a line: Selectivity ratio of IC50 for human aurora B to IC50 for human aurora A.
The target in another test is Aurora kinase B (Homo sapiens, UniProt Q96GD4). The experiment in a line: Inhibition of human aurora B.
Chain of Aurora kinase B (Q96GD4 whole entry): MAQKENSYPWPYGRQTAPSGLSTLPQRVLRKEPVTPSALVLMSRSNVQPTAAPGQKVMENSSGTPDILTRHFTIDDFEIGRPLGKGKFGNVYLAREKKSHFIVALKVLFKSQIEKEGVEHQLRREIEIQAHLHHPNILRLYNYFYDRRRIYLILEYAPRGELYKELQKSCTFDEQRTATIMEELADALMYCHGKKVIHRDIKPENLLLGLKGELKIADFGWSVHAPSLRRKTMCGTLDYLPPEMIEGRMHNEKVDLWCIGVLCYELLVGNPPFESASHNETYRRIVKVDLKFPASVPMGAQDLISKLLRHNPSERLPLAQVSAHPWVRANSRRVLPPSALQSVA
A further test has as its target T3, Aurora kinase C (Homo sapiens, UniProt Q9UQB9).
T3 sequence (Q9UQB9 whole entry): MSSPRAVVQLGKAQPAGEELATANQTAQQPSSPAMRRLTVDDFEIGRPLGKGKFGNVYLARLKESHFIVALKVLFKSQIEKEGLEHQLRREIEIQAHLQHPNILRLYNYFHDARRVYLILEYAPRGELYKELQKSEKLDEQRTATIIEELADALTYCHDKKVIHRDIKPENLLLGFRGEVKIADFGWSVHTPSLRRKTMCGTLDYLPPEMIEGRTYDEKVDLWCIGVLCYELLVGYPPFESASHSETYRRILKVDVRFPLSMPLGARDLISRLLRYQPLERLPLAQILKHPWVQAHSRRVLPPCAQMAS
The experiment in a line: Inhibition of human aurora C. The gist of the method: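 Recombinant human Aurora-C kinase; IC50 measured by Filterplate assay.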

Regarding `COc1ccc(Nc2nc(-c3cccc(Cl)c3)cn3ccnc23)cc1`, the inhibition in test [1] was 46%. On to `Clc1ccc(Nc2nc(-c3cccnc3)cn3ccnc23)cc1`, for which, on Aurora kinase A, the IC50 was 5.5 µM. For the compound `c1cncc(-c2cn3ccnc3c(NCc3ccc(N4CCOCC4)cc3)n2)c1`, the inhibition in test [1] turned out to be 41%. `COc1ccc(Nc2nc(-c3cccnc3)cn3ccnc23)cc1` yielded a half-inhibitory concentration (IC50) against Aurora kinase A of 2.9 µM.

Consider `COc1ccc(NC(=O)Nc2cccc(-c3cn4ccnc4c(Nc4ccc(OC)cc4)n3)c2)cc1`, for which the half-maximal inhibitory concentration (IC50) on Aurora kinase A was found to be 7.9 µM.

With `COc1ccc(Nc2nc(-c3cnn(Cc4ccccc4)c3)cn3ccnc23)cc1`, the inhibition in test [1] turned out to be 38%.

In the case of `COc1ccc(Nc2nc(-c3cccc(N)c3)cn3ccnc23)cc1`, the IC50 against Aurora kinase A is 5.48 µM. On Aurora kinase A, `Brc1cnc2c(Nc3ccc(N4CCOCC4)cc3)nc(-c3cccnc3)cn12` had an IC50 of 0.152 µM. For the same compound, the concentration for 50% growth inhibition (GI50) in the test with HCT-116 amounted to 2.3 µM; in the test with HeLa, 13.4 µM. Take `c1cncc(-c2cn3c(-c4cccnc4)cnc3c(Nc3ccc(N4CCOCC4)cc3)n2)c1`: at Aurora kinase A, the IC50 was 4.2 µM. Compound `COCC(=O)Nc1cccc(-c2cn3ccnc3c(Nc3ccc(OC)cc3)n2)c1` showed a 50% inhibitory concentration (IC50) at Aurora kinase A of 7.31 µM. The same measure, in the same setting: the same measure for `COc1ccc(Nc2nc(-c3cccc(NS(=O)(=O)c4ccc(OC)cc4)c3)cn3ccnc23)cc1`: 6.7 µM; for `O=C(Nc1ccc(Nc2nc(-c3cccnc3)cn3ccnc23)cc1)c1ccccc1`: 3.75 µM.

For the compound `CS(=O)(=O)NCc1cccc(-c2cn3c(Cl)cnc3c(Nc3ccc(N4CCOCC4)cc3)n2)c1`, in the test listed under Homo sapiens, the Ratio IC50 is 70. On Aurora kinase B, this compound yielded a 50% inhibitory concentration (IC50) of 10.5 µM. The compound `COc1ccc(Nc2nc(-c3cccc(NS(=O)(=O)c4cccnc4)c3)cn3ccnc23)cc1` registered a half-inhibitory concentration (IC50) at Aurora kinase A of 4.5 µM.

The compound `Clc1cnc2c(Nc3ccc(N4CCOCC4)cc3)nc(-c3cccnc3)cn12` came in with an IC50 against Aurora kinase C of 1.95 µM. Moreover, the figures for the 50% growth inhibitory concentration (GI50) with HCT-116 and with HeLa were 3.9 µM and 28 µM, respectively. Consider `CC(=O)Nc1ccc(Nc2nc(-c3cccnc3)cn3ccnc23)cc1`, for which the IC50 against Aurora kinase A amounted to 2.5 µM. In test [1], `COc1ccc(Nc2nc(-c3ccc(F)nc3)cn3ccnc23)cc1` returned an inhibition of 32%.

On Aurora kinase A, `Cc1cnc2c(Nc3ccc(N4CCOCC4)cc3)nc(-c3cccnc3)cn12` had a half-maximal inhibitory concentration (IC50) of 0.208 µM. Further, the GI50 with HCT-116 was 7.2 µM; in the test with HeLa, 6.5 µM. For the compound `COc1ccc(Nc2nc(-c3cccc(NC(=O)COc4ccccc4)c3)cn3ccnc23)cc1`, in test [1], the inhibition stood at 22%. On the same count and under the same terms, the same measure for `COc1ccc(Nc2nc(-c3ccc(OC)nc3)cn3ccnc23)cc1`: 30%; for `COc1ccc(Nc2nc(-c3ccc(Cl)nc3)cn3ccnc23)cc1`: 28%; for `OC1CCC(Nc2nc(-c3cccnc3)cn3ccnc23)CC1` (configuration not stated): 32%. Consider `COc1ccc(Nc2nc(-c3cccc(NC(=O)Nc4ccccc4)c3)cn3ccnc23)cc1`, for which it took 7.2 µM to reach half-maximal inhibition at Aurora kinase A (IC50). The compound `CN(c1ccccc1)c1nc(-c2cccnc2)cn2ccnc12` showed an inhibition in test [1] of 27%. For the compound `COc1ccc(Nc2nc(-c3ccn(C)n3)cn3ccnc23)cc1`, the half-inhibitory concentration (IC50) against Aurora kinase A turned out to be 9.7 µM. Regarding `c1cncc(-c2cn3ccnc3c(NCc3ccc4c(c3)OCCO4)n2)c1`, the inhibition in test [1] is 35%. Consider `c1cncc(-c2cn3ccnc3c(Nc3ccc(N4CCOCC4)cc3)n2)c1`, for which the concentration for half-maximal inhibition (IC50) at Aurora kinase A was 2.12 µM.

Take `c1ccc(Nc2nc(-c3cccnc3)cn3ccnc23)cc1`: at Aurora kinase A, half-maximal inhibition (IC50) required 6.7 µM. The compound `c1cncc(-c2cn3ccnc3c(NCCN3CCOCC3)n2)c1` gave an inhibition in test [1] of 33%.

Consider `O=C(O)c1ccc(Nc2ncc3c(n2)-c2ccc(Cl)cc2C(c2c(F)cccc2F)=NC3)cc1`, for which the Ratio IC50 in the test filed under Homo sapiens was 90.

For orientation: inhibition means the relative decrease from the control value, in per cent. Low readings indicate a weak effect, high ones a strong effect. For orientation: IC50 means the concentration that inhibits the measured activity by half. One may read the GI50 as the concentration at which growth is held to half of that of the control. Low readings indicate greater sensitivity of the cells, high ones lower sensitivity of the cells.
